Test results: ChEMBL document CHEMBL4842372, “Discovery of ARD-2585 as an Exceptionally Potent and Orally Active PROTAC Degrader of Androgen Receptor for the Treatment of Advanced Prostate Cancer” (J Med Chem, 2021)
Blank lines part the entries; values can stand above or below the compound they belong to. The source made the active and inactive calls. The rule behind the calls is not given here.

How the values were obtained:
[1] = target: Protein cereblon/Androgen receptor (Homo sapiens, UniProt P10275+Q96SW2); test: Protac activity at CRBN/AR in human VCaP cells assessed as AR degradation after 24 hrs by Western blot analysis; type: cell-based
VCaP [2] = test: Growth inhibition of human VCaP cells assessed as cell viability by WST-8 assay; type: functional, cell-based
[3] = Oral bioavailability in SCID mouse at 3 mg/kg by LC-MS/MS analysis; type: ADME, organism-based; conditions: in vivo
VCaP [4] = test: Antitumor activity against human VCaP cells xenografted in CB17:SCID mouse assessed as tumor growth inhibition at 40 mg/kg, po treated for 37 days relative to control; type: functional; conditions: 888 h, time 37 day, read-out: TGI
[5] = Half life in SCID mouse at 1 mg/kg, iv by LC-MS/MS analysis; type: ADME, organism-based; conditions: in vivo
Summary of the method: (§1)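 Male mice were given a single intravenous dose. Plasma drug levels were measured by a validated LC–MS/MS method (C18 column, 0.1% formic acid water/acetonitrile gradient, 0.4 mL/min). Parameters came from noncompartmental analysis.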

[6] = AUC (0 to t) in SCID mouse at 1 mg/kg, iv by LC-MS/MS analysis; type: ADME, organism-based; parameters: dose 1 mg/kg; conditions: in vivo; summary of the method: as §1
[7] = Volume of distribution at steady state in SCID mouse at 1 mg/kg, iv by LC-MS/MS analysis; type: ADME, organism-based; conditions: in vivo, read-out: Vdss
Summary of the method: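 Male mice were used, three sacrificed per time-point, with 300 μL blood collected and plasma stored at −80 °C. Drug was quantified by a validated LC–MS/MS method on a C18 column with a 0.1% formic acid water/acetonitrile gradient at 0.4 mL/min. PK parameters were derived by noncompartmental analysis.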

[8] = Tmax in SCID mouse at 3 mg/kg, po by LC-MS/MS analysis; type: ADME, organism-based; conditions: in vivo
Summary of the method: (§2)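 Nontumor-bearing male mice were given a single oral gavage dose in 100% PEG200. Three mice were sacrificed per time point, and 300 μL blood was taken from each for plasma, stored at −80 °C. Drug was quantified by LC–MS/MS on a C18 column with a 0.1% formic acid water/acetonitrile gradient at 0.4 mL/min. Parameters came from noncompartmental analysis.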

[9] = Half life in SCID mouse at 3 mg/kg, po by LC-MS/MS analysis; type: ADME, organism-based; conditions: in vivo; summary of the method: as §2
[10] = Cmax in SCID mouse at 3 mg/kg, po by LC-MS/MS analysis; type: ADME, organism-based; parameters: route oral, dose 3 mg/kg; conditions: in vivo; summary of the method: as §2
[11] = AUC (0 to t) in SCID mouse at 3 mg/kg, po by LC-MS/MS analysis; type: ADME, organism-based; parameters: dose 3 mg/kg; conditions: in vivo; summary of the method: as §2
LNCaP = test: Growth inhibition of human LNCaP cells carrying AR T878A mutant assessed as cell viability by WST-8 assay; type: functional, cell-based
VCaP [12] = test: Antitumor activity against human VCaP cells xenografted in CB17:SCID mouse assessed as reduction in AR protein level in tumor at 20 mg/kg, po measured for 6 to 24 hrs by Western blot analysis; type: functional, organism-based; conditions: time 6-24 hrs
Summary of the method: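 VCaP xenografts in male CB17 SCID mice grown to about 200 mm3; single oral gavage dose of 20 mg/kg in 100% PEG200; tumors collected at 6 and 24 h, RIPA lysates blotted for AR with GAPDH as loading control, band intensity normalised to loading control.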

[13] = Drug distribution in plasma of CB17:SCID mouse xenografted with human VCaP cells at 20 mg/kg, po measured at 6 hrs by LCMS analysis; type: ADME, organism-based
Summary of the method: (§3)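 Tumor-bearing male CB17 SCID mice (VCaP xenografts) given one 20 mg/kg oral dose in 100% PEG200, three mice per time point; plasma, tumor, liver, kidney, prostate and heart taken at 1, 6 and 24 h; tissues homogenised in water/acetonitrile, protein precipitated with cold acetonitrile, drug quantified by LC–MS/MS; ratios are tissue over plasma level.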

[14] = Drug distribution in plasma of CB17:SCID mouse xenografted with human VCaP cells at 20 mg/kg, po measured at 24 hrs by LCMS analysis; type: ADME, organism-based; summary of the method: as §3
[15] = Drug distribution in prostate gland of CB17:SCID mouse xenografted with human VCaP cells at 20 mg/kg, po measured at 6 hrs by LCMS analysis; type: ADME, organism-based; conditions: read-out: Drug uptake; summary of the method: as §3
[16] = Drug distribution in prostate gland of CB17:SCID mouse xenografted with human VCaP cells at 20 mg/kg, po measured at 24 hrs by LCMS analysis; type: ADME, organism-based; conditions: read-out: Drug uptake; summary of the method: as §3
[17] = Drug distribution in tumor of CB17:SCID mouse xenografted with human VCaP cells at 20 mg/kg, po measured at 6 hrs by LCMS analysis; type: ADME, organism-based, Neoplasm; conditions: read-out: Drug uptake; summary of the method: as §3
[18] = Drug distribution in tumor of CB17:SCID mouse xenografted with human VCaP cells at 20 mg/kg, po measured at 24 hrs by LCMS analysis; type: ADME, organism-based, Neoplasm; conditions: read-out: Drug uptake; summary of the method: as §3
VCaP [19] = test: Antitumor activity against human VCaP cells xenografted in CB17:SCID mouse assessed as reduction in AR protein level in tumor at 10 mg/kg, po for 3 days measured at 3 hrs by Western blot analysis; type: functional; conditions: 72 h, time 3 day
Summary of the method: (§4)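 Male CB17 SCID mice bearing subcutaneous VCaP tumors (5 × 10^6 cells in Matrigel); dosed by oral gavage in 100% PEG200 at 10 mg/kg daily for 3 days; tumors harvested 3, 6 and 24 h post-dose, lysed in RIPA, Western blot for AR with GAPDH loading control, bands quantified by densitometry relative to loading control.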

VCaP [20] = test: Antitumor activity against human VCaP cells xenografted in CB17:SCID mouse assessed as reduction in AR protein level in tumor at 10 mg/kg, po for 3 days measured at 6 hrs by Western blot analysis; type: functional; conditions: 72 h, time 3 day; summary of the method: as §4
VCaP [21] = test: Antitumor activity against human VCaP cells xenografted in CB17:SCID mouse assessed as reduction in AR protein level in tumor at 10 mg/kg, po for 3 days measured at 24 hrs by Western blot analysis; type: functional; conditions: 72 h, time 3 day; summary of the method: as §4
[22] = target: Protein cereblon/Androgen receptor (Homo sapiens, UniProt P10275+Q96SW2, T878A); conditions: lncap
Protein cereblon/Androgen receptor (Homo sapiens, UniProt P10275+Q96SW2, T878A), sequence (P10275 whole entry T878A, stated change not applied): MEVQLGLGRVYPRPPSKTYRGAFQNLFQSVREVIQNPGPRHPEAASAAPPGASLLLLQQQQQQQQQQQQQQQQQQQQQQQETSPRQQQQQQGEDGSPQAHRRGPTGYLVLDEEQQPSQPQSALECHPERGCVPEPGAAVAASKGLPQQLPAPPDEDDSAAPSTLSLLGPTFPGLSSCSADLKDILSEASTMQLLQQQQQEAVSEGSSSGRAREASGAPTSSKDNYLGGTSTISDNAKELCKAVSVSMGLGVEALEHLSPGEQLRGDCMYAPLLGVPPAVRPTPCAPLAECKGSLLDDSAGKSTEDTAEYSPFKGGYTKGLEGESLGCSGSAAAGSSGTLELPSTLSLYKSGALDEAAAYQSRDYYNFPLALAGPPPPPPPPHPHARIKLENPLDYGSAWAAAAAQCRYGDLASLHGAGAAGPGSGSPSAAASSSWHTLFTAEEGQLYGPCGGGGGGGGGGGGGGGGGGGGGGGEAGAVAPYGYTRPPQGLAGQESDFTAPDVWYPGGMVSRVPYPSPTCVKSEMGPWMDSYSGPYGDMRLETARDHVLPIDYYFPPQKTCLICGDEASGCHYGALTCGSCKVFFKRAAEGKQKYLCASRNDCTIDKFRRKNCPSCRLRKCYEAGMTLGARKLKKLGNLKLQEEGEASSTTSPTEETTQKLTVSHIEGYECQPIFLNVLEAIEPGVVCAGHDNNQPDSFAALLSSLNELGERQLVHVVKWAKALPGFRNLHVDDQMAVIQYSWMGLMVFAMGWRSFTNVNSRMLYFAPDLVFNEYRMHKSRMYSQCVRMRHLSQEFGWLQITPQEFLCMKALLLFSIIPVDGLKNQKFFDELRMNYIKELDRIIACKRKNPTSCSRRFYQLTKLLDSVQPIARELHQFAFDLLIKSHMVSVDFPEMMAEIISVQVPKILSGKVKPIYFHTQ
Protein cereblon/Androgen receptor (Homo sapiens, UniProt P10275+Q96SW2, T878A), sequence (Q96SW2 whole entry, stated change not applied): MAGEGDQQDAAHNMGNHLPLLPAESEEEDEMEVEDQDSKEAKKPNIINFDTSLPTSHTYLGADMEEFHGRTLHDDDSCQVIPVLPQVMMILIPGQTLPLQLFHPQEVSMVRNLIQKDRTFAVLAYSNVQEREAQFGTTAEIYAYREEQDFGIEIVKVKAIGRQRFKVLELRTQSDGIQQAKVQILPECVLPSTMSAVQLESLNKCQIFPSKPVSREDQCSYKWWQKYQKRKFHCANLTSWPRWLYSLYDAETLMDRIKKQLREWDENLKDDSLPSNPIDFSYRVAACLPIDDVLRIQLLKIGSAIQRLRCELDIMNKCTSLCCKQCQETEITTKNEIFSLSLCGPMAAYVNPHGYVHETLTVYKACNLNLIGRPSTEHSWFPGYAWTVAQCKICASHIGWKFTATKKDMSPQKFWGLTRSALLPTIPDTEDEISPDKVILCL

Protein cereblon/Androgen receptor (Homo sapiens, UniProt P10275+Q96SW2), sequence (P10275 whole entry): as the sequence (P10275 whole entry T878A, stated change not applied) above, with A878T counted along it
Protein cereblon/Androgen receptor (Homo sapiens, UniProt P10275+Q96SW2), sequence (Q96SW2 whole entry): as the sequence (Q96SW2 whole entry, stated change not applied) above

DC50 [1]: 1.5 nM
Compound: N#Cc1ccc(O[C@H]2CC[C@H](NC(=O)c3ccc(NCCCCCCCCNc4ccc5c(c4)C(=O)N(C4CCC(=O)NC4=O)C5=O)cc3)CC2)cc1Cl (stereo partly specified)

Compound: CC(O)(CS(=O)(=O)c1ccc(N2CCN(C3CCN(c4ccc5c(c4)C(=O)N(C4CCC(=O)NC4=O)C5=O)CC3)CC2)cc1)C(=O)Nc1ccc(C#N)c(C(F)(F)F)c1 (stereo unspecified)
IC50 (VCaP [2]): > 1000 nM

Compound: CN1CCN(c2ccc(C(=O)N[C@H]3CC[C@H](N(C)c4ccc(C#N)c(Cl)c4)CC3)cc2)CC1
IC50 (VCaP [2]): 61 nM

DC50 [1]: 0.3 nM
Compound: N#Cc1ccc(O[C@H]2CC[C@H](NC(=O)c3ccc(N4CCN(C5CCN(c6ccc7c(c6)C(=O)N(C6CCC(=O)NC6=O)C7=O)CC5)CC4)cc3)CC2)cc1Cl (stereo partly specified)

Compound: N#Cc1ccc(N[C@H]2CC[C@H](NC(=O)c3ccc(N4CCC(N5CCN(c6ccc7c(c6)C(=O)N(C6CCC(=O)NC6=O)C7=O)CC5)CC4)cc3)CC2)cc1Cl (stereo partly specified)
IC50 (VCaP [2]): 16.6 nM

Compound: CN(c1ccc(C#N)c(Cl)c1)[C@H]1CC[C@H](NC(=O)c2ccc(N3CCC(CN4CCN(c5ccc6c(c5)C(=O)N(C5CCC(=O)NC5=O)C6=O)CC4)CC3)cc2)CC1 (stereo partly specified)
F [3]: 35%

DC50 [1]: 0.2 nM
Compound: N#Cc1ccc(O[C@H]2CC[C@H](NC(=O)c3ccc(NCCCCCNc4ccc5c(c4)C(=O)N(C4CCC(=O)NC4=O)C5=O)cc3)CC2)cc1Cl (stereo partly specified)

Compound: CNC(=O)c1ccc(N2C(=S)N(c3ccc(C#N)c(C(F)(F)F)c3)C(=O)C2(C)C)cc1F [ENZALUTAMIDE]
inhibition in vivo at 40 mg/kg (VCaP [4]): 45%

DC50 [1]: 0.6 nM
Compound: N#Cc1ccc(O[C@H]2CC[C@H](NC(=O)c3ccc(NCCCCCCNc4ccc5c(c4)C(=O)N(C4CCC(=O)NC4=O)C5=O)cc3)CC2)cc1Cl (stereo partly specified)

DC50 [1]: 3.2 nM
Compound: N#Cc1ccc(O[C@H]2CC[C@H](NC(=O)c3ccc(NCCCCCCCCCNc4ccc5c(c4)C(=O)N(C4CCC(=O)NC4=O)C5=O)cc3)CC2)cc1Cl (stereo partly specified)

DC50 [1]: 0.8 nM
Compound: N#Cc1ccc(O[C@H]2CC[C@H](NC(=O)c3ccc(N4CCN(CCNc5ccc6c(c5)C(=O)N(C5CCC(=O)NC5=O)C6=O)CC4)cc3)CC2)cc1Cl (stereo partly specified)

DC50 [1]: 0.2 nM | half-life [5]: 6.1 h | AUC(0-t) [6]: 2420 ng·h/mL | Vd [7]: 3 L/kg | Tmax [8]: 4 h | half-life [9]: 5.6 h | Cmax [10]: 207 ng/mL | AUC(0-t) [11]: 2150 ng·h/mL | F [3]: 30%
Compound: N#Cc1ccc(O[C@H]2CC[C@H](NC(=O)c3ccc(N4CCC(N5CCN(c6ccc7c(c6)C(=O)N(C6CCC(=O)NC6=O)C7=O)CC5)CC4)cc3)CC2)cc1Cl (stereo partly specified)

IC50 (VCaP [2]): > 1000 nM
Compound: N#Cc1ccc(OC2CCN(C(=O)c3ccc(N4CCC(N5CCN(c6ccc7c(c6)C(=O)N(C6CCC(=O)NC6=O)C7=O)CC5)CC4)cc3)CC2)cc1Cl (stereo unspecified)

Compound: CN(c1ccc(C#N)c(Cl)c1)[C@H]1CC[C@H](NC(=O)c2ccc(N3CCN(C4CCN(c5ccc6c(c5)C(=O)N(C5CCC(=O)NC5=O)C6=O)CC4)CC3)cc2)CC1 (stereo partly specified)
Vd [7]: 2.6 L/kg | F [3]: 29% | IC50 (VCaP [2]): 0.8 nM | IC50 (LNCaP): 22.3 nM | inhibition (VCaP [12]): Active | concentration at 6 h [13]: 37 ng/mL | concentration at 24 h [14]: 38 ng/mL | concentration at 6 h [15]: 58 ng/g | concentration at 24 h [16]: 83 ng/g | concentration at 6 h [17]: 120 ng/g | concentration at 24 h [18]: 176 ng/g | inhibition in vivo at 10 mg/kg (VCaP [19]): 74% | inhibition in vivo at 10 mg/kg (VCaP [20]): 70% | inhibition in vivo at 10 mg/kg (VCaP [21]): 20% | DC50 [22]: 0.4 nM
